Activity calls are given as the source filed them. No cut-off for these calls is given here.
Key:
[1] = test system: Mus musculus; assay: Reduction of fasting blood glucose in DIO C57BL/6 mouse model at 5 mg/kg, po assessed as glucose level by glucose tolerance test; format: functional
How it was run: (§1)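 Male C57BL/6 mice, started at nine weeks, fed 60%-fat diet until mean weight ~40 g; 6-10 per group; once-daily oral gavage in 2% HPMC + 0.2% DOSS. Fed glucose at 2, 4, 6, 8, 10 weeks; IPGTT after 5 weeks; ITT after 10 weeks. One-way ANOVA with Dunnett's test vs control, p<0.05.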

[2] = test system: Mus musculus; assay: Reduction of glucose levels in DIO C57BL/6 mouse model at 5 mg/kg, po during insulin tolerance test; format: functional, organism-based; set-up: dose 5 mg/kg; how it was run: as §1
[3] = target: T1, NAD-dependent protein deacetylase sirtuin-3, mitochondrial (Homo sapiens, UniProt Q9NTG7); assay: Activation of SIRT3 by mass spectrometry assay
T1 sequence (Q9NTG7 whole entry): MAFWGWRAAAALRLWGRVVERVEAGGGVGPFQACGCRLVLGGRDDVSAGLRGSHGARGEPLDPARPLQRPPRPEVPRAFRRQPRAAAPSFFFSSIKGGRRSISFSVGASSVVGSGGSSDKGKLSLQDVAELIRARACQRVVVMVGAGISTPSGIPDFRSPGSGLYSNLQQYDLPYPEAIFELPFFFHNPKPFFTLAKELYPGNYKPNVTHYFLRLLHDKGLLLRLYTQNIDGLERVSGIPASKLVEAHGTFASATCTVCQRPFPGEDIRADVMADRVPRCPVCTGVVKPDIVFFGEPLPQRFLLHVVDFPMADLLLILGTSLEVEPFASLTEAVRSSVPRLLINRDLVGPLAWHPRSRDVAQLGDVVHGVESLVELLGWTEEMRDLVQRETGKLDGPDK

[4] = target: T2, NAD-dependent protein deacetylase sirtuin-1 (Homo sapiens) (UniProt Q96EB6); assay: Activation of human SIRT1 assessed as decrease in Km of enzyme for acetylated peptide substrate by mass spectrometry assay
T2 sequence (whole entry): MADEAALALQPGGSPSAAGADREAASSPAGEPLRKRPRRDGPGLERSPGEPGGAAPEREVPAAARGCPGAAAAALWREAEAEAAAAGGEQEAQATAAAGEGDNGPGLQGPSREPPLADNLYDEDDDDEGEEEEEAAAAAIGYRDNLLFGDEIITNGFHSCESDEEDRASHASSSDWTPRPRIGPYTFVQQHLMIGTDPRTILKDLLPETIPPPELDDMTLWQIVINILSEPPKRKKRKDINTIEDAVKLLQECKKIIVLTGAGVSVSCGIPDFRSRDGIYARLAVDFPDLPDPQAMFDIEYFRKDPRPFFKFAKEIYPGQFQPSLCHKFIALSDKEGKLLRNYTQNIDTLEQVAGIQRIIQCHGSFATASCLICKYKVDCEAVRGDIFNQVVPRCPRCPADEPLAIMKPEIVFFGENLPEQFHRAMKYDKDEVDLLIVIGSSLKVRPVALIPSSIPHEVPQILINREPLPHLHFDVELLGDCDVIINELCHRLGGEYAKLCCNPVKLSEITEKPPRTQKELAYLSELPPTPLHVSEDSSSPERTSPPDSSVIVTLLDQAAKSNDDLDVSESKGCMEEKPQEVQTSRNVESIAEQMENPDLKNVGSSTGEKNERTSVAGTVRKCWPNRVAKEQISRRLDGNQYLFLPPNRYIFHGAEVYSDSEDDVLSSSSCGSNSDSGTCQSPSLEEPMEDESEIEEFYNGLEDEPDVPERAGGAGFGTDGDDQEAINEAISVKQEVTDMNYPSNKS

[5] = target: T2, NAD-dependent protein deacetylase sirtuin-1 (Homo sapiens); assay: (§2) Activation of human SIRT1 expressed in Escherichia coli BL21 by mass spectrometry assay
[6] = target: T3, NAD-dependent protein deacetylase sirtuin-1 (Homo sapiens, UniProt Q96EB6); assay: as §2
T3 sequence (Q96EB6 whole entry): T2 sequence (whole entry)

[7] = target: T2, NAD-dependent protein deacetylase sirtuin-1 (Homo sapiens); assay: Activation of SIRT1 in human U2OS cells assessed as decrease in deacetylation level at 10 uM; format: cell-based
How it was run: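 U-2 OS cells seeded 1.5 × 10⁴/well; compounds in DMSO added after 24 h, then doxorubicin 1 μg/ml final to induce p53. Fixed, permeabilized, immunostained for Ac-Lys382-p53 and beta-tubulin, infrared scan; background-corrected acetyl signal normalized to tubulin, then to vehicle as % acetylated p53. Replicate plates co-treated with a SIRT1-specific inhibitor.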

[8] = target: T4, NAD-dependent protein deacetylase sirtuin-2 (Homo sapiens, UniProt Q8IXJ6); assay: Activation of SIRT2 by mass spectrometry assay
T4 sequence (Q8IXJ6 whole entry): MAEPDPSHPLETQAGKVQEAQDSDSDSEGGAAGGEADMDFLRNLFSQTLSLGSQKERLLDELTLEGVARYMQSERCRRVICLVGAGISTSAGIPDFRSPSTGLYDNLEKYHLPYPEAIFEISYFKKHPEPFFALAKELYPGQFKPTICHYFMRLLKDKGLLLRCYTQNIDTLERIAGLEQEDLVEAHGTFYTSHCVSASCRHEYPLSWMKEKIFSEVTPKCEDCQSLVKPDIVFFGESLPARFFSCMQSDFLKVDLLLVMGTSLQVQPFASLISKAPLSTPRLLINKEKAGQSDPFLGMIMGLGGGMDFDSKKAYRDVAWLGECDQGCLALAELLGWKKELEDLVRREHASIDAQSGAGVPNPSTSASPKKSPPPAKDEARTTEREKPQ

Compound	Activity [1] [mg/h/dL]	Activity [2]	EC50 [3] [µM]	Activity [4]	Activity [5] [%]	EC50 [6] [µM]	Activity [7]	EC50 [8] [µM]
CN(CCOc1ccc(CC2SC(=O)NC2=O)cc1)c1ccccn1 (stereo not drawn) [ROSIGLITAZONE]	496	Active	–	–	–	–	–	–
O=C(Nc1ccccc1-c1cn2c(CN3CC[C@@H](O)C3)csc2n1)c1ccc2ccccc2c1	–	–	> 300	Active	296	0.36	Active	> 300

From ChEMBL document CHEMBL1147981, “Small molecule activators of SIRT1 as therapeutics for the treatment of type 2 diabetes” (Nature, 2007)
